# Published values of several laboratories.
# Each line is one published result; the experiments were not run side by side.
# Target: Mitogen-activated protein kinase kinase kinase 3 (MAP3K3, Homo sapiens, UniProt Q99759)
# Residues used in one study (Q99759 1-626): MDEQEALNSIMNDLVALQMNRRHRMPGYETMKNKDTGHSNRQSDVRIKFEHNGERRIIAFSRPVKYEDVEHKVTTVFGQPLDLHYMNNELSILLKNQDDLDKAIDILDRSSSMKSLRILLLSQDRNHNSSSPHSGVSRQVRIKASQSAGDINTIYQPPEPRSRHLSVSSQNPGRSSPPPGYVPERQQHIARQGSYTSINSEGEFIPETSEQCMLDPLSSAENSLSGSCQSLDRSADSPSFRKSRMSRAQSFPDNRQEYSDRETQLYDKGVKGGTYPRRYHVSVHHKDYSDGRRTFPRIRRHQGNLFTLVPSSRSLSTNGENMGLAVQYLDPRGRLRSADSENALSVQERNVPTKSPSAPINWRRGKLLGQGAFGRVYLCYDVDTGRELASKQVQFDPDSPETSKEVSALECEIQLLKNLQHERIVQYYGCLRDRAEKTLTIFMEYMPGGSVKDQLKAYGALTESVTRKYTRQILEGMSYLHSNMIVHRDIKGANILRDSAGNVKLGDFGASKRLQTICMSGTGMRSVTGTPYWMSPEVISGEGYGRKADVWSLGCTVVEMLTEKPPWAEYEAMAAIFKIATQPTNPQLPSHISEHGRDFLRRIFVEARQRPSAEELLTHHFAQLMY
Structure (SMILES),test,setting,measurement,value
O=C1NC(=O)c2cc(Nc3ccc(F)cc3)c(Nc3ccc(F)cc3)cc21,cell-free assay,0.5 µM,remaining signal,102%
CC(C)(C)c1nc(-c2cccc(NS(=O)(=O)c3c(F)cccc3F)c2F)c(-c2ccnc(N)n2)s1,"enzyme activity, inhibitor, radiometric",1 µM,remaining activity,96%
Cn1cc(Cl)c2c(Oc3c(F)cc(Nc4cc(Cl)nc(N)n4)cc3F)ccnc21,"cell-free assay, competition with immobilised ligand",0.1 µM,remaining binding,90%
COc1ccc(F)cc1C(=O)NCc1ccc(-c2nn([C@@H](C)C(F)(F)F)c(N)c2C(N)=O)cc1,"target engagement in cells, inhibitor, chemoproteomics",10 nM,inhibition,4.7%
CCS(=O)(=O)c1cc2cc(C[C@@](O)(CC(C)(C)c3ccc(F)cc3C(N)=O)C(F)(F)F)[nH]c2cn1,"cell-free assay, competition with immobilised ligand",1 µM,remaining binding,90%
c1cnn2ncc(-c3ccnc(N4CCC45COC5)n3)c2c1,binding,1 µM,remaining binding,40%
CCOc1cc(-c2nncn2C)ccc1Nc1ncc2cc(C)nc(NCC(C)(C)C)c2n1,"cell-free assay, TR-FRET",1 µM,inhibition,≤ 15%
Cc1sc(C(=O)NC2COC2)cc1-n1cc(NC(=O)Nc2c(F)cccc2Cl)cn1,"enzyme activity, inhibitor",10 µM,remaining activity,113%
C[C@H](c1ccc(F)cc1)N(Cc1cccc(C(=O)O)c1)C(=O)c1cnc2ccccc2c1,"cell-free assay, competition with immobilised ligand",1 µM,remaining binding,100%
CS(=O)(=O)CCNCc1ccc(-c2ccc3ncnc(Nc4ccc(OCc5cccc(F)c5)c(Cl)c4)c3c2)o1,cell-free assay,0.5 µM,remaining signal,110%
O=C(NS(=O)(=O)c1ccc(NCC2CCOCC2)c([N+](=O)[O-])c1)c1ccc(N2CCN(Cc3ccc(C(F)(F)F)cc3-c3ccc(Cl)cc3)CC2)cc1Oc1cnc2[nH]ccc2c1,"cell-free assay, competition with immobilised ligand",1 µM,remaining binding,82%
Cc1ccc(NC(=O)c2ccc(CN3CCN(C)CC3)cc2)cc1Nc1nc(-c2cccnc2)cs1,cell-free assay,0.5 µM,remaining signal,108%
CN1CC(Oc2cnc(C#N)cc2-c2ccn3nc(NC(=O)C4CC4)cc3c2)C1,"enzyme activity, inhibitor",1 µM,inhibition,3%
N#CCCc1ccc2c(c1)-c1[nH]c3ccc([N+](=O)[O-])cc3c1CC(=O)N2,cell-free assay,0.5 µM,remaining signal,83.3%
C[C@@H]1CN(c2cc(-c3n[nH]c4ccc(OC5(C)CC5)cc34)ncn2)C[C@H](C)O1,"cell-free assay, competition with immobilised ligand",0.1 µM,remaining binding,64%
COc1cc(Cl)c(C(=O)N[C@@H](CN[C@H]2CC[C@@H](N)CC2)Cc2ccc(C#N)cc2)cc1-c1ccc(CN[C@H](C)c2ccc(C)cc2)o1,"enzyme activity, inhibitor",1 µM,remaining activity,95%
